≈ marks a conversion by molar mass, not a printed value. Calls of active or inactive are those of the source. The rule behind the calls is not given here.
How the values were obtained:
[1] = system: Venezuelan equine encephalitis virus; assay: Antiviral activity against Venezuelan equine encephalitis virus TrD infected in Vero 76 cells assessed as reduction in viral titer at 5 uM by crystal violet staining based microplaque assay relative to untreated control; assay type: functional, organism-based
Oryctolagus cuniculus = species: Oryctolagus cuniculus; assay: Displacement of [3H]alpha,beta-methylene-ATP from rabbit P2X channel at 10 uM
[2] = target: Cannabinoid receptor 1 (Homo sapiens) (UniProt P21554); assay: Displacement of [3H]SR141716A from human CB1 receptor at 10 uM
[3] = target: Histamine H2 receptor (Homo sapiens) (UniProt P25021); assay: Displacement of [3H]N-alpha-Methylhistamine from human histamine H3 receptor at 10 uM
[4] = target: GABA-A receptor; anion channel (Homo sapiens) (UniProt P14867+P47870+P18507+P28472+P48169+Q99928+Q9UN88+P34903+O00591+O14764+Q8N1C3+P18505+P78334+P47869+P31644+Q16445); assay: Displacement of ABC from rat GABAA receptor central muscimol site at 10 uM; assay type: protein-complex assay; details: target entry is the homologue from another species
Cytochrome P450 1A2 = Cytochrome P450 1A2 (Homo sapiens, UniProt P05177); assay: Inhibition of human CYP1A2 at 10 uM; assay type: ADME
Summary of the method: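 Human CYP inhibition run with reference inhibitors as controls: α-naphthoflavone for CYP1A2 and ketoconazole for CYP3A4.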

[5] = target: Alpha-2A adrenergic receptor (Homo sapiens) (UniProt P08913); assay: Displacement of [3H]MK-912 from human adrenergic alpha2A receptor at 10 uM
[6] = target: 5-hydroxytryptamine receptor 1A (Homo sapiens) (UniProt P08908); assay: Displacement of [3H]8-OH-DPAT from human 5HT1A receptor at 10 uM
[7] = Plasma concentration in C57BL/6 mouse at 1 mg/kg, ip administered as single dose measured after 120 mins by LC/MS analysis based RACE assay; assay type: ADME, organism-based; parameters: dose 1 mg/kg, route intraperitoneal
Summary of the method: (§1)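 Single intraperitoneal dose of 1, 5 or 10 mg/kg given to C57BL/6 mice, 3 mice per dose and time point, with a vehicle-control cohort. Plasma was sampled at 20 and 120 min post-dose and drug level measured by LC/MS. Each time point averaged two injections (<20% difference); values are means ± standard deviation in μM.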

[8] = Stability in 1:1 PBS/acetonitrile assessed as parent compound remaining; assay type: physicochemical; details: buffer
Summary of the method: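 Aqueous stability measured after 48 h incubation, in PBS pH 7.4 or in 1:1 PBS/acetonitrile; reported as % parent remaining.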

[9] = Cytotoxicity against african green monkey Vero 76 cells after 3 days by Celltiter-Glo reagent based assay; assay type: cell-based; details: chlorocebus sabaeus, vero 76, 72 h
Summary of the method: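 Vero 76 cells were seeded overnight at 12 000/well and given an 8-point 2-fold compound series (20 mM DMSO stock) in EMEM/10% FBS with no virus. Viability was read by CellTiter-Glo after 3 days relative to untreated cells. Run in duplicate; CC50 from a four-parameter logistic or sigmoidal fit.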

[10] = target: Androgen receptor (Rattus norvegicus) (UniProt P15207); assay: Displacement of [3H]mibolerone from rat androgen receptor at 10 uM
[11] = target: Cysteinyl leukotriene receptor 1 (Homo sapiens) (UniProt Q9Y271); assay: Displacement of [3H]LTD4 from human CysLT1 receptor at 10 uM
[12] = Plasma concentration in C57BL/6 mouse at 10 mg/kg, ip administered as single dose measured after 120 mins by LC/MS analysis based RACE assay; assay type: ADME, organism-based; parameters: dose 10 mg/kg, route intraperitoneal; summary of the method: as §1
[13] = Plasma concentration in C57BL/6 mouse at 5 mg/kg, ip administered as single dose measured after 20 mins by LC/MS analysis based RACE assay; assay type: ADME, organism-based; parameters: dose 5 mg/kg, route intraperitoneal; summary of the method: as §1
Plasma = assay: Stability in mouse plasma assessed as parent compound remaining after 3 hrs; assay type: ADME, cell-free
[14] = target: Neuronal acetylcholine receptor (Rattus norvegicus) (UniProt P04757+P09483+P12389+P12390+P12392+P43144+Q9JLB5+P12391+P43143+P20420+Q05941); assay: Displacement of [125I]epibatidine from human nAchR at 10 uM; assay type: protein-complex assay
[15] = system: Venezuelan equine encephalitis virus; assay: Antiviral activity against Venezuelan equine encephalitis virus TrD infected in Vero 76 cells assessed as reduction in viral titer at 0.5 uM by crystal violet staining based microplaque assay relative to untreated control; assay type: functional, organism-based
[16] = target: Adenosine receptor A2a (Homo sapiens) (UniProt P29274); assay: Displacement of [3H]CGS-21680 from human adenosine A2A receptor at 10 uM
Liver = assay: Stability in mouse liver microsomes as parent compound remaining; assay type: ADME
Summary of the method: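 Mouse hepatic microsomes incubated for 1 h; reported as % parent remaining.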

[17] = Plasma concentration in C57BL/6 mouse at 10 mg/kg, ip administered as single dose measured after 20 mins by LC/MS analysis based RACE assay; assay type: ADME, organism-based; parameters: dose 10 mg/kg, route intraperitoneal; summary of the method: as §1
[18] = target: Beta-2 adrenergic receptor (Homo sapiens) (UniProt P07550); assay: Displacement of [3H]CGP-12177 from human adrenergic beta2 receptor at 10 uM
[19] = target: B2 bradykinin receptor (Homo sapiens) (UniProt P30411); assay: Displacement of [3H]bradykinin from human bradykinin B2 receptor at 10 uM
CYP2C19 = CYP2C19 (Homo sapiens, UniProt P33261); assay: Inhibition of human CYP2C19 at 10 uM; assay type: ADME
[20] = target: L-type calcium channel, dihydropyridine site (Rattus norvegicus, UniProt P22002+P27732+Q02485); assay: Displacement of [3H]nitrendipine from rat calcium channel L-Type dihydropyridine site at 10 uM; assay type: protein assay; details: probe [3H]nitrendipine
Rattus norvegicus = species: Rattus norvegicus; assay: Displacement of [3H]GABA from rat GABA transporter at 10 uM
[21] = target: 5-hydroxytryptamine receptor 2B (Homo sapiens) (UniProt P41595); assay: Displacement of [3H]lysergic acid diethylamide from human 5HT2B receptor at 10 uM
Mus musculus = assay: Toxicity in Venezuelan equine encephalitis virus TC83 infected C3H/HeN mouse assessed as induction of hunched posture at 40 mg/kg/day, ip BID for 4 days; assay type: organism-based; parameters: route intraperitoneal; details: in vivo, 96 h
CYP2D6 = CYP2D6 (Homo sapiens, UniProt P10635); assay: Inhibition of human CYP2D6 at 10 uM; assay type: ADME
[22] = target: Epidermal growth factor receptor (Homo sapiens) (UniProt P00533); assay: Displacement of [125I]EGF from human EGFR at 10 uM
[23] = target: Neuropeptide Y receptor type 1 (Homo sapiens) (UniProt P25929); assay: Displacement of [125I]Peptide YY from human neuropeptide Y Y1 receptor at 10 uM
[24] = target: Endothelin receptor type B (Homo sapiens) (UniProt P24530); assay: Displacement of [125I]endothelin-1 from human ETB receptor at 10 uM
[25] = target: Beta-1 adrenergic receptor (Homo sapiens) (UniProt P08588); assay: Displacement of [125I]cyanopindolol from human adrenergic beta1 receptor at 10 uM
[26] = Aqueous solubility in PBS buffer; assay type: physicochemical
Summary of the method: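 Solubility measured in 1× PBS at pH 7.4.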

Chain of Adenosine receptor A2a (Homo sapiens) (P29274 whole entry): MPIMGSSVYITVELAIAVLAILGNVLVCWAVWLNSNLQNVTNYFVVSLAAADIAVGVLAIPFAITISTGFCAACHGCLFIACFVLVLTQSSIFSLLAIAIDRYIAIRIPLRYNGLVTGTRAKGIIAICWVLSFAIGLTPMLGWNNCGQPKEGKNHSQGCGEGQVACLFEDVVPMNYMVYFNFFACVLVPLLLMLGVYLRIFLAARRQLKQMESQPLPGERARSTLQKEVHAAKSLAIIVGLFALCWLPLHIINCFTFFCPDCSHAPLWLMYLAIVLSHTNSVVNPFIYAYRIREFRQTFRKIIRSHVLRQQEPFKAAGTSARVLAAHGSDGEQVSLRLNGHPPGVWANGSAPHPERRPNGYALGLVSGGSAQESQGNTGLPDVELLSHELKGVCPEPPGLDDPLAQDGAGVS
Chain of Cytochrome P450 1A2 (P05177 whole entry): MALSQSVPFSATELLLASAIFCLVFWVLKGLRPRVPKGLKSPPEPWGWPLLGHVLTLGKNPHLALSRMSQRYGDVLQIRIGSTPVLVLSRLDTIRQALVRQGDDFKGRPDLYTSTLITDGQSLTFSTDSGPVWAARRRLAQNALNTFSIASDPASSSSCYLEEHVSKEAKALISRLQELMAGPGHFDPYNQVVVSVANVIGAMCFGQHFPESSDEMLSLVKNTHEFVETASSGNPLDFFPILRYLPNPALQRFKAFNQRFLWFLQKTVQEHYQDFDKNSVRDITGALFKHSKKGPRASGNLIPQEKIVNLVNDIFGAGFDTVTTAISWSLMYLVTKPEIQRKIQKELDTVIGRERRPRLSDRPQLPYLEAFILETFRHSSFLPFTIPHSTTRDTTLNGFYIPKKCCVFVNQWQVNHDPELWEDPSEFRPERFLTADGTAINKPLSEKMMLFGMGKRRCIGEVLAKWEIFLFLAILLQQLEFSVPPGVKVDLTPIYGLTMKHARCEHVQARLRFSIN
Chain of Cysteinyl leukotriene receptor 1 (Homo sapiens) (Q9Y271 whole entry): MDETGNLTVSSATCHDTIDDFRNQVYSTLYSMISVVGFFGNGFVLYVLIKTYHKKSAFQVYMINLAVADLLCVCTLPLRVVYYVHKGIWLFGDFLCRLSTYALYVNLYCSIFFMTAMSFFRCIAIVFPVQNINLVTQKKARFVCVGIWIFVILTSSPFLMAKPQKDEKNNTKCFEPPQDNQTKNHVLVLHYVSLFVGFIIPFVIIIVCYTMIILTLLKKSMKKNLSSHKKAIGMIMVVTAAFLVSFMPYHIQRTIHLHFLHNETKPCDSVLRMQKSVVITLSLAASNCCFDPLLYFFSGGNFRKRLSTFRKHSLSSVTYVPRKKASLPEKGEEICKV
Chain of CYP2C19 (P33261 whole entry): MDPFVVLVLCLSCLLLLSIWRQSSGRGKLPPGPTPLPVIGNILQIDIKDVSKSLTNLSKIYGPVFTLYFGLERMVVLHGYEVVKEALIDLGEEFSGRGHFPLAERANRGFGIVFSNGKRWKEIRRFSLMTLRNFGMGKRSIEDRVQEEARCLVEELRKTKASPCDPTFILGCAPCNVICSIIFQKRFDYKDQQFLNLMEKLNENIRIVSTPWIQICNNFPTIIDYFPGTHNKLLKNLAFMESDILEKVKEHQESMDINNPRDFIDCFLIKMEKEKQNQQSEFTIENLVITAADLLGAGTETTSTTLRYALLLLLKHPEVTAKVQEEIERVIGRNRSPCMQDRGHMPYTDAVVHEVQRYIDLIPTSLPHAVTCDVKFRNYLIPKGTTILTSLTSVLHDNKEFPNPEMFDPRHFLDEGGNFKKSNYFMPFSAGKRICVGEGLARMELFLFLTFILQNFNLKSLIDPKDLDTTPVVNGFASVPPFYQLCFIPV
Chain of Beta-1 adrenergic receptor (Homo sapiens) (P08588 whole entry, looked up): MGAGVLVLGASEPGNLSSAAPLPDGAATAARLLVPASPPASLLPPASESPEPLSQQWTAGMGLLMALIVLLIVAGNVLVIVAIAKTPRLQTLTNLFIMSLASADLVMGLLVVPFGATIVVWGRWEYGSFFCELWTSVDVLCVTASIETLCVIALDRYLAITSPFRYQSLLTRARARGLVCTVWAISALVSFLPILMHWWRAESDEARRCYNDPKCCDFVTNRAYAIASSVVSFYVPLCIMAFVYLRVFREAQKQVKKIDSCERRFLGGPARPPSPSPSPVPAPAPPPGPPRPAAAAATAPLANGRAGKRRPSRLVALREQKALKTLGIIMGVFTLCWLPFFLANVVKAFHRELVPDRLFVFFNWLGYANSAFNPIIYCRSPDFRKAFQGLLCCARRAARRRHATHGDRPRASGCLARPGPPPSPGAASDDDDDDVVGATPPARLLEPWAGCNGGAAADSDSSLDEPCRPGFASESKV
Chain of 5-hydroxytryptamine receptor 2B (Homo sapiens) (P41595 whole entry): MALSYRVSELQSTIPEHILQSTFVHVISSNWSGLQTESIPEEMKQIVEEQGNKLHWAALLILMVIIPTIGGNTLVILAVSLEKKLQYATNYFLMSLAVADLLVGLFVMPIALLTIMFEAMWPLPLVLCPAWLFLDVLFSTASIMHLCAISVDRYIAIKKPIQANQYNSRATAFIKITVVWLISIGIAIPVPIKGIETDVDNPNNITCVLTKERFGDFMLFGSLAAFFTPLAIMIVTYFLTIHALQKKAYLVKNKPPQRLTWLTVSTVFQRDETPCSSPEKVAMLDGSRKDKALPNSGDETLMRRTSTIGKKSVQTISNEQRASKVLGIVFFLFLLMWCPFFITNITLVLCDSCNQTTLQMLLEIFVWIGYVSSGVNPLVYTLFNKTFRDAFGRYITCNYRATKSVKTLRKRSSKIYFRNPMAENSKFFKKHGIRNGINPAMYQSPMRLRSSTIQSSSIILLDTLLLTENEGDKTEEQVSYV
Chain of Epidermal growth factor receptor (Homo sapiens) (P00533 whole entry): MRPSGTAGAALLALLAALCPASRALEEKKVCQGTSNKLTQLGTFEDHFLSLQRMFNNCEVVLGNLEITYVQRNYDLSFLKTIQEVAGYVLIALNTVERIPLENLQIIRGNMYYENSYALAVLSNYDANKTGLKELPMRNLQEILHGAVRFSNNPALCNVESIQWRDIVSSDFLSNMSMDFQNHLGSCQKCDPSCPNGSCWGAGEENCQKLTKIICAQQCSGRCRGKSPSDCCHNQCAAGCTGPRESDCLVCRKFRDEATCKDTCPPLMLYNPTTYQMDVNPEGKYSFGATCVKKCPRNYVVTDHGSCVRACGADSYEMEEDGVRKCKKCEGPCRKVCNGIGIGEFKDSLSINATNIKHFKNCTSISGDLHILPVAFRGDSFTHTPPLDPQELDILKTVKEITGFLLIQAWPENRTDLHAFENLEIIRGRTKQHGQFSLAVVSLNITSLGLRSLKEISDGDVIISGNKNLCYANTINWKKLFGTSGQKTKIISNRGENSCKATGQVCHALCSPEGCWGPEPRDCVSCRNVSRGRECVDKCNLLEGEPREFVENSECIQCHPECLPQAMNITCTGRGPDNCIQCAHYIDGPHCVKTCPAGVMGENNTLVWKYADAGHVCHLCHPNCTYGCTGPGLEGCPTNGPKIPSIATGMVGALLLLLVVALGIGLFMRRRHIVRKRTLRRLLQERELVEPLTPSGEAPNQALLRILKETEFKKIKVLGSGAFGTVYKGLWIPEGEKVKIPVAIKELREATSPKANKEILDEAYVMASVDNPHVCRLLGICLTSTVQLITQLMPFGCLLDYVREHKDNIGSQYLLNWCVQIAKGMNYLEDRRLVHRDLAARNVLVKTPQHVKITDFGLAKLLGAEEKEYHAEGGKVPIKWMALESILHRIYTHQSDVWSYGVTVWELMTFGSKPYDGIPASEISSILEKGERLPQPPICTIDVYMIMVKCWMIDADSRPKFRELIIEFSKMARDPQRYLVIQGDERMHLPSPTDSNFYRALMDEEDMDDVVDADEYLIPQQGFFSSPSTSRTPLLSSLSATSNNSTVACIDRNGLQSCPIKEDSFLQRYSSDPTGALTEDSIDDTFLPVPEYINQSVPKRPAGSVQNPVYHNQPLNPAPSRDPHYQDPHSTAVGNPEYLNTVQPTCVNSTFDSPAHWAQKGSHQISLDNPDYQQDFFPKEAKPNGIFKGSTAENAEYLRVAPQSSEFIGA
Chain of Androgen receptor (Rattus norvegicus) (P15207 whole entry S389L): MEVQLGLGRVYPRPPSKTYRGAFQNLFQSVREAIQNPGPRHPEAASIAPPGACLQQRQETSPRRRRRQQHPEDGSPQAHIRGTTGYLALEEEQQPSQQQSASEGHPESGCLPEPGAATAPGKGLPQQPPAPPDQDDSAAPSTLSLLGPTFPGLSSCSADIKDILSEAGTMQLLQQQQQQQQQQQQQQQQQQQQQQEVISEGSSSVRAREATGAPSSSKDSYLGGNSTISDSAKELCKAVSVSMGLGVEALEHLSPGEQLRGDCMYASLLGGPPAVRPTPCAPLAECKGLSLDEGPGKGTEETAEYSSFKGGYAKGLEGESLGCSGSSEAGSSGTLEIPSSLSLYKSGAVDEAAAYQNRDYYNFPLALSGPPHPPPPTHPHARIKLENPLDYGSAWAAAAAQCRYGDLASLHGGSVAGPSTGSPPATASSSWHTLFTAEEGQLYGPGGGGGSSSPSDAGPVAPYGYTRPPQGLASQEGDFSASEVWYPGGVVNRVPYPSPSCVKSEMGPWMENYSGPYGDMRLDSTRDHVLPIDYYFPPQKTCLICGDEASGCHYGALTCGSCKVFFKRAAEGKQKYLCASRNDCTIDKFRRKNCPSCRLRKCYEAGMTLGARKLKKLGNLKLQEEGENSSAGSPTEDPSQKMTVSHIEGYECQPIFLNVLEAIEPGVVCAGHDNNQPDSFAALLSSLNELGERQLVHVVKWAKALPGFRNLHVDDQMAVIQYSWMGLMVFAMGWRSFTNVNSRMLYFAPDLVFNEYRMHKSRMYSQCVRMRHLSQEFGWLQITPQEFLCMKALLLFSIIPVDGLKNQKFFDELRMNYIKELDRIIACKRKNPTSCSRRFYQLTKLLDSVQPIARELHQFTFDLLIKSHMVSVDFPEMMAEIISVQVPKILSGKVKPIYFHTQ

For `CN1CCN(C)/C(=N/c2ccc([N+](=O)[O-])cc2C(=O)Nc2ccccc2)C1`, the inhibition [1] was “Active”, the inhibition (Oryctolagus cuniculus) was 14.2% and the inhibition [2] was -2.06%. The inhibition [3] was 15.8%, the inhibition [4] was 0.52% and the “inhibition (INH)” value (Cytochrome P450 1A2) was 1.5%. The inhibition [5] was -0.5%, the inhibition [6] was 2.12% and the concentration at 2 h [7] was 23 nM. For the same molecule, the Stability [8] was 95.9%, the CC50 [9] was > 50 µM and the inhibition [10] was 1.1%. It also gave an inhibition [11] of 10.9%, a concentration at 2 h [12] of 490 nM and a concentration at 20 min [13] of 1450 nM. For the same molecule, the Stability (Plasma) was 65.4%, the inhibition [14] was 10.8% and the inhibition [15] was “Active”. For the same molecule, the inhibition [16] was 17%, the Stability (Liver) was 42.9% and the concentration at 20 min [17] was 2680 nM. For the same molecule, the inhibition [18] was 6.39%, the inhibition [19] was 3.4% and the inhibition at 10 µM (CYP2C19) was 17%. For the same molecule, the inhibition at 10 µM [20] was 4.51%, the inhibition (Rattus norvegicus) was 0.42% and the inhibition [21] was 10%. The Activity (Mus musculus) was “Non-toxic”, the inhibition at 10 µM (CYP2D6) was 28% and the inhibition [22] was -2.63%. The inhibition [23] was 25.9%, the inhibition [24] was 8.32% and the inhibition [25] was 3.56%. For the same molecule, the solubility [26] was 40.4 µg/mL (≈ 110 µM).

Reference: ChEMBL document CHEMBL3352189 (J Med Chem, 2014)
